Converted amounts (≈) assume the structure as drawn.
Tested on: Klebsiella pneumoniae
Experiment: Antimicrobial activity against CTX-M-2 producing Klebsiella pneumoniae with PFGE pulsotype A by Etest
Format: functional
Conditions: not given
Procedure, shortened: (§1)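 Clinical K. pneumoniae isolates from a neonatal ICU outbreak near São Paulo were typed by XbaI PFGE using Tenover criteria. Cultures were grown in LB broth at 37°C. Etest MICs followed the manufacturer's instructions, with cefotaxime and ceftazidime each tested with and without clavulanic acid.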

Question: With C[C@@H](O)[C@H]1C(=O)N2C(C(=O)O)=C(S[C@@H]3CN[C@H](C(=O)Nc4cccc(C(=O)O)c4)C3)[C@H](C)[C@H]12 as the compound, how does the MIC read?
Answer: 1.5 µg/mL (≈ 3.15 µM)

Tested on: Klebsiella pneumoniae
Experiment: Antimicrobial activity against CTX-M-2 producing Klebsiella pneumoniae with PFGE pulsotype B by Etest
Format: functional
Conditions: not given
Procedure, shortened: as §1

Question: Which MIC does the source give for C[C@@H](O)[C@H]1C(=O)N2C(C(=O)O)=C(S[C@@H]3CN[C@H](C(=O)Nc4cccc(C(=O)O)c4)C3)[C@H](C)[C@H]12 here?
Answer: 1 µg/mL (≈ 2.1 µM)

Tested on: Klebsiella pneumoniae
Experiment: Antimicrobial activity against CTX-M-59 producing Klebsiella pneumoniae with PFGE pulsotype C by Etest
Format: functional
Conditions: not given

Question: Which MIC does the source give for C[C@@H](O)[C@H]1C(=O)N2C(C(=O)O)=C(S[C@@H]3CN[C@H](C(=O)Nc4cccc(C(=O)O)c4)C3)[C@H](C)[C@H]12 here?
Answer: 1.5 µg/mL (≈ 3.15 µM)

Tested on: Klebsiella pneumoniae
Experiment: Antimicrobial activity against SHV-5 producing Klebsiella pneumoniae with PFGE pulsotype D by Etest
Format: functional
Conditions: not given
Procedure, shortened: as §1

Question: Which MIC does the source give for C[C@@H](O)[C@H]1C(=O)N2C(C(=O)O)=C(S[C@@H]3CN[C@H](C(=O)Nc4cccc(C(=O)O)c4)C3)[C@H](C)[C@H]12 here?
Answer: 0.094 µg/mL (≈ 0.198 µM)

Tested on: Klebsiella pneumoniae
Experiment: Antimicrobial activity against CTX-M-59 producing Klebsiella pneumoniae with PFGE pulsotype E by Etest
Format: functional
Conditions: not given

Question: How did the MIC turn out when C[C@@H](O)[C@H]1C(=O)N2C(C(=O)O)=C(S[C@@H]3CN[C@H](C(=O)Nc4cccc(C(=O)O)c4)C3)[C@H](C)[C@H]12 was run?
Answer: 1.5 µg/mL (≈ 3.15 µM)

Tested on: Klebsiella pneumoniae
Experiment: Antimicrobial activity against CTX-M-2 producing Klebsiella pneumoniae with PFGE pulsotype F by Etest
Format: functional
Conditions: not given

Question: With C[C@@H](O)[C@H]1C(=O)N2C(C(=O)O)=C(S[C@@H]3CN[C@H](C(=O)Nc4cccc(C(=O)O)c4)C3)[C@H](C)[C@H]12 as the compound, how does the MIC read?
Answer: 1.5 µg/mL (≈ 3.15 µM)

Tested on: Klebsiella pneumoniae
Experiment: Antimicrobial activity against CTX-M-59 producing Klebsiella pneumoniae with PFGE pulsotype G by Etest
Format: functional
Conditions: not given
Procedure, shortened: as §1

Question: For C[C@@H](O)[C@H]1C(=O)N2C(C(=O)O)=C(S[C@@H]3CN[C@H](C(=O)Nc4cccc(C(=O)O)c4)C3)[C@H](C)[C@H]12, which MIC is on record?
Answer: 1.5 µg/mL (≈ 3.15 µM)

Tested on: Klebsiella pneumoniae
Experiment: Antimicrobial activity against CTX-M-2 producing Klebsiella pneumoniae with PFGE pulsotype H by Etest
Format: functional
Conditions: not given
Procedure, shortened: as §1

Question: Which MIC does the source give for C[C@@H](O)[C@H]1C(=O)N2C(C(=O)O)=C(S[C@@H]3CN[C@H](C(=O)Nc4cccc(C(=O)O)c4)C3)[C@H](C)[C@H]12 here?
Answer: 2 µg/mL (≈ 4.21 µM)

Tested on: Klebsiella pneumoniae
Experiment: Antimicrobial activity against CTX-M-2 producing Klebsiella pneumoniae with PFGE pulsotype I by Etest
Format: functional
Conditions: not given

Question: For C[C@@H](O)[C@H]1C(=O)N2C(C(=O)O)=C(S[C@@H]3CN[C@H](C(=O)Nc4cccc(C(=O)O)c4)C3)[C@H](C)[C@H]12, which MIC is on record?
Answer: 1 µg/mL (≈ 2.1 µM)

Tested on: Klebsiella pneumoniae
Experiment: Antimicrobial activity against CTX-M-2 producing Klebsiella pneumoniae with PFGE pulsotype J by Etest
Format: functional
Conditions: not given

Question: Which MIC does the source give for C[C@@H](O)[C@H]1C(=O)N2C(C(=O)O)=C(S[C@@H]3CN[C@H](C(=O)Nc4cccc(C(=O)O)c4)C3)[C@H](C)[C@H]12 here?
Answer: 1.5 µg/mL (≈ 3.15 µM)

Tested on: Escherichia coli
Experiment: Antimicrobial activity against Escherichia coli str. K-12 substr. DH10B harboring plasmid CTX-M-2
Format: functional
Conditions: K-12 DH10B
Procedure, shortened: (§2)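 blaCTX-M PCR products were cut with XbaI/BamHI and cloned into pBC-SK(−), then electroporated into E. coli DH10B. Transformants were selected on LB agar with ampicillin 50 μg/ml and chloramphenicol 30 μg/ml, and sequences were confirmed. These clones were used for β-lactam MICs, with and without clavulanic acid.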

Question: Which MIC does the source give for C[C@@H](O)[C@H]1C(=O)N2C(C(=O)O)=C(S[C@@H]3CN[C@H](C(=O)Nc4cccc(C(=O)O)c4)C3)[C@H](C)[C@H]12 here?
Answer: 0.016 µg/mL (≈ 0.0336 µM)

Tested on: Escherichia coli
Experiment: Antimicrobial activity against Escherichia coli str. K-12 substr. DH10B harboring plasmid CTX-M-59
Format: functional
Conditions: K-12 DH10B
Procedure, shortened: as §2

Question: For C[C@@H](O)[C@H]1C(=O)N2C(C(=O)O)=C(S[C@@H]3CN[C@H](C(=O)Nc4cccc(C(=O)O)c4)C3)[C@H](C)[C@H]12, which MIC is on record?
Answer: 0.016 µg/mL (≈ 0.0336 µM)

Tested on: Klebsiella pneumoniae
Experiment: Antimicrobial activity against CTX-M-2 and TEM-1 producing Klebsiella pneumoniae transconjugants/transformants with PFGE pulsotype A by Etest
Format: functional
Conditions: not given
Procedure, shortened: (§3)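 The recipient was E. coli XL1-Blue Rifr NAr. Plasmids moved by broth mating, with transconjugants selected on LB agar containing ampicillin, rifampin and nalidixic acid, each at 50 μg/ml. Where mating failed, alkaline-lysis plasmid extracts were electroporated and selected on ampicillin 50 μg/ml. β-lactam MICs were read by Etest, with and without clavulanic acid.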

Question: How did the MIC turn out when C[C@@H](O)[C@H]1C(=O)N2C(C(=O)O)=C(S[C@@H]3CN[C@H](C(=O)Nc4cccc(C(=O)O)c4)C3)[C@H](C)[C@H]12 was run?
Answer: 0.125 µg/mL (≈ 0.263 µM)

Tested on: Klebsiella pneumoniae
Experiment: Antimicrobial activity against CTX-M-2 and TEM-1 producing Klebsiella pneumoniae transconjugants/transformants with PFGE pulsotype B by Etest
Format: functional
Conditions: not given
Procedure, shortened: as §3

Question: For C[C@@H](O)[C@H]1C(=O)N2C(C(=O)O)=C(S[C@@H]3CN[C@H](C(=O)Nc4cccc(C(=O)O)c4)C3)[C@H](C)[C@H]12, which MIC is on record?
Answer: 0.125 µg/mL (≈ 0.263 µM)

Tested on: Klebsiella pneumoniae
Experiment: Antimicrobial activity against CTX-M-59 and TEM-1 producing Klebsiella pneumoniae transconjugants/transformants with PFGE pulsotype C by Etest
Format: functional
Conditions: not given
Procedure, shortened: as §3

Question: How did the MIC turn out when C[C@@H](O)[C@H]1C(=O)N2C(C(=O)O)=C(S[C@@H]3CN[C@H](C(=O)Nc4cccc(C(=O)O)c4)C3)[C@H](C)[C@H]12 was run?
Answer: 0.064 µg/mL (≈ 0.135 µM)

Tested on: Klebsiella pneumoniae
Experiment: Antimicrobial activity against SHV-5 producing Klebsiella pneumoniae transconjugants/transformants with PFGE pulsotype D by Etest
Format: functional
Conditions: not given
Procedure, shortened: as §3

Question: Which MIC does the source give for C[C@@H](O)[C@H]1C(=O)N2C(C(=O)O)=C(S[C@@H]3CN[C@H](C(=O)Nc4cccc(C(=O)O)c4)C3)[C@H](C)[C@H]12 here?
Answer: 0.012 µg/mL (≈ 0.0252 µM)

Tested on: Klebsiella pneumoniae
Experiment: Antimicrobial activity against CTX-M-59 and TEM-1 producing Klebsiella pneumoniae transconjugants/transformants with PFGE pulsotype E by Etest
Format: functional
Conditions: not given
Procedure, shortened: as §3

Question: C[C@@H](O)[C@H]1C(=O)N2C(C(=O)O)=C(S[C@@H]3CN[C@H](C(=O)Nc4cccc(C(=O)O)c4)C3)[C@H](C)[C@H]12 was tested. Which MIC did it give?
Answer: 0.094 µg/mL (≈ 0.198 µM)

Tested on: Klebsiella pneumoniae
Experiment: Antimicrobial activity against CTX-M-2 and TEM-1 producing Klebsiella pneumoniae transconjugants/transformants with PFGE pulsotype F by Etest
Format: functional
Conditions: not given
Procedure, shortened: as §3

Question: With C[C@@H](O)[C@H]1C(=O)N2C(C(=O)O)=C(S[C@@H]3CN[C@H](C(=O)Nc4cccc(C(=O)O)c4)C3)[C@H](C)[C@H]12 as the compound, how does the MIC read?
Answer: 0.125 µg/mL (≈ 0.263 µM)

Tested on: Klebsiella pneumoniae
Experiment: Antimicrobial activity against CTX-M-59 and TEM-1 producing Klebsiella pneumoniae transconjugants/transformants with PFGE pulsotype G by Etest
Format: functional
Conditions: not given
Procedure, shortened: as §3

Question: With C[C@@H](O)[C@H]1C(=O)N2C(C(=O)O)=C(S[C@@H]3CN[C@H](C(=O)Nc4cccc(C(=O)O)c4)C3)[C@H](C)[C@H]12 as the compound, how does the MIC read?
Answer: 0.125 µg/mL (≈ 0.263 µM)

Tested on: Klebsiella pneumoniae
Experiment: Antimicrobial activity against CTX-M-2 and TEM-1 producing Klebsiella pneumoniae transconjugants/transformants with PFGE pulsotype H by Etest
Format: functional
Conditions: not given
Procedure, shortened: as §3

Question: C[C@@H](O)[C@H]1C(=O)N2C(C(=O)O)=C(S[C@@H]3CN[C@H](C(=O)Nc4cccc(C(=O)O)c4)C3)[C@H](C)[C@H]12 was tested. Which MIC did it give?
Answer: 0.094 µg/mL (≈ 0.198 µM)

Tested on: Klebsiella pneumoniae
Experiment: Antimicrobial activity against CTX-M-2 and TEM-1 producing Klebsiella pneumoniae transconjugants/transformants with PFGE pulsotype I by Etest
Format: functional
Conditions: not given
Procedure, shortened: as §3

Question: With C[C@@H](O)[C@H]1C(=O)N2C(C(=O)O)=C(S[C@@H]3CN[C@H](C(=O)Nc4cccc(C(=O)O)c4)C3)[C@H](C)[C@H]12 as the compound, how does the MIC read?
Answer: 0.032 µg/mL (≈ 0.0673 µM)

Tested on: Klebsiella pneumoniae
Experiment: Antimicrobial activity against CTX-M-2 and TEM-1 producing Klebsiella pneumoniae transconjugants/transformants with PFGE pulsotype J by Etest
Format: functional
Conditions: not given
Procedure, shortened: as §3

Question: With C[C@@H](O)[C@H]1C(=O)N2C(C(=O)O)=C(S[C@@H]3CN[C@H](C(=O)Nc4cccc(C(=O)O)c4)C3)[C@H](C)[C@H]12 as the compound, how does the MIC read?
Answer: 0.094 µg/mL (≈ 0.198 µM)

Reference: ChEMBL document CHEMBL1255347, “Multiclonal outbreak of Klebsiella pneumoniae producing extended-spectrum beta-lactamase CTX-M-2 and novel variant CTX-M-59 in a neonatal intensive care unit in Brazil” (2008)
